Structures are written as SMILES. Values after ≈ are worked out from the molar mass of the structure shown. Active and inactive are the calls of the source. The rule behind the calls is not given here.

The target of series [1] is T1, Angiopoietin-1 receptor (Homo sapiens, UniProt Q02763). Nature of the series: Inhibition of GST-fused TIE2 (unknown origin) using poly[Glu:Tyr] as substrate assessed as phosphotyrosine level by ELISA. The essentials:
(§1)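 ELISA on poly-Glu-Tyr-coated plates using a GST-Tie-2 kinase fusion protein and 100 µM ATP. Phosphorylated product was detected with HRP-conjugated anti-phosphotyrosine monoclonal antibody (PY20). For reversibility, enzyme was preincubated with compound for 15 min before ATP was added. Kinetics were run with titrated ATP.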

Series [2] in a line: Metabolic stability in rat liver microsomes assessed as hepatic extraction ratio. In kind it is ADME, Microsome. The settings on record: read-out: ERH.
Series [3] has as its target Epidermal growth factor receptor (Homo sapiens, UniProt P04626+P00533+Q15303+P21860). Description: Inhibition of human EGFR extracellular domain/TIE2 intracellular domain transfected in mouse NIH/3T3 cells assessed as phosphotyrosine level preincubated for 60 mins followed by EGF stimulation by DELFIA assay. In kind it is cell-based. The conditions noted are these: nih3t3. Summed up:
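NIH/3T3 fibroblasts stably transfected with a chimera of human EGFR extracellular domain and human Tie-2 intracellular domain. Cells were exposed to compound for 60 min, stimulated with EGF, then fixed. Phosphotyrosine was read with an Eu-labeled antibody by DELFIA. In washout runs, medium was replaced with fresh medium and cells were stimulated at set times.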

A short description of series [4]: Efflux ratio of permeability across basolateral to apical side over apical to basolateral side in human Caco2 cells expressing p-gp. The settings on record: Caco-2. In kind it is ADME, cell-based.
Series [5] concerns the target Platelet-derived growth factor receptor beta (Homo sapiens, UniProt P09619). Nature of the series: Inhibition of PDGFR (unknown origin).
The target of series [6] is Vascular endothelial growth factor receptor 2 (Homo sapiens, UniProt P35968). Description: Inhibition of KDR (unknown origin).
The nature of series [7]: Permeability across apical to basolateral side in human Caco2 cells expressing p-gp. The settings on record: Caco-2, read-out: permeability. It counts as ADME, cell-based.
Series [8] has as its target Proto-oncogene tyrosine-protein kinase Src (Homo sapiens, UniProt P12931). Nature of the series: Inhibition of SRC (unknown origin).
Series [9] concerns the target Tyrosine-protein kinase Lck (Homo sapiens, UniProt P06239). Nature of the series: Inhibition of LCK (unknown origin).
Series [10] addresses T1, Angiopoietin-1 receptor. Description: Inhibition of TIE2 (unknown origin). Summed up:
as §1

Series [11] can be described thus: Volume of distribution at steady state in Sprague-Dawley rat at 0.164 mg/kg, iv. In kind it is ADME, organism-based. Further details: dose 0.164 mg/kg, route intravenous. The settings on record: in vivo, read-out: Vdss. Summed up:
(§2)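 Male Sprague–Dawley rats, fed, given a single 0.164 mg/kg IV dose. Clearance, steady-state volume of distribution and half-life were derived from plasma levels.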

The nature of series [12]: Oral bioavailability in Sprague-Dawley rat at 4.2 mg/kg. It counts as ADME, organism-based. The settings on record: in vivo. Summed up:
(§3)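 Ultrafasted Sprague–Dawley rats given 4.2 mg/kg as an oral suspension. Cmax, Tmax, hepatic extraction (Eh) and oral bioavailability were derived from systemic plasma levels.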

In series [13] the target is Fibroblast growth factor receptor (Homo sapiens, UniProt P22607+P11362+P22455+P21802). Description: Inhibition of FGFR (unknown origin). In kind it is protein assay.
A short description of series [14]: Tmax in Sprague-Dawley rat at 4.2 mg/kg, po. In kind it is ADME, organism-based. More on the design: dose 4.2 mg/kg, route oral. The conditions noted are these: in vivo. The essentials:
as §3

For series [15], the system named is Mus musculus. Description: Toxicity in mouse xenografted with rat C6 cells lacking human TIE2 assessed as body weight loss at 10 to 33 mg/kg, po after 10 days. It counts as organism-based. More on the design: dose 10-33 mg/kg, route oral. The settings on record: in vivo, 240 h.
Series [16] relates to C6. Description: Antitumor activity against rat C6 cells lacking human TIE2 xenografted in mouse assessed as tumor growth inhibition at 10 mg/kg, po bid after 10 days relative to control. In kind it is functional. The conditions noted are these: C6, 240 h, read-out: TGI. Summed up:
(§4)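 Oral dosing once or twice daily at 10 or 33 mg/kg for 10 days in the C6 rat glioblastoma xenograft model. The C6 line was uninfected parental cells without human Tie-2. Read-out was percent tumor growth inhibition.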

For series [17], the system named is C6. Nature of the series: Antitumor activity against rat C6 cells lacking human TIE2 xenografted in mouse assessed as tumor growth inhibition at 33 mg/kg, po bid after 10 days. It counts as functional, organism-based. More on the design: dose 33 mg/kg. Summed up: as §4
Series [18] concerns Mus musculus. Nature of the series: Inhibition of human TIE2 phosphorylation expressed in rat C6 cells xenografted in po dosed mouse. In kind it is functional, organism-based. The essentials:
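Ex vivo assay in C6 rat glioblastoma clones overexpressing human Tie-2 from a retroviral construct, after a single oral dose. Frozen tumors were homogenized in lysis buffer and lysates captured on antibody-coated plates, with HRP-labeled antibody detection. Plasma and tumor drug levels were measured by LC–MS.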

The nature of series [19]: Permeability across basolateral to apical side in human Caco2 cells expressing p-gp. In kind it is ADME, cell-based. The settings on record: Caco-2, read-out: permeability.
The nature of series [20]: Clearance in Sprague-Dawley rat at 0.164 mg/kg, iv. It counts as ADME, organism-based. More on the design: dose 0.164 mg/kg, route intravenous. The conditions noted are these: in vivo. The essentials:
as §2

The target in series [21] is Epidermal growth factor receptor (Homo sapiens, UniProt P00533). Description: Inhibition of EGFR (unknown origin).
Series [22] relates to C6. Description: Antitumor activity against rat C6 cells lacking human TIE2 xenografted in mouse assessed as tumor growth inhibition at 10 mg/kg, po qd after 10 days relative to control. It counts as functional. The conditions noted are these: C6, 240 h, read-out: TGI. The essentials: as §4
The subject of series [23] is C6. Description: Antitumor activity against rat C6 cells lacking human TIE2 xenografted in mouse assessed as tumor growth inhibition at 33 mg/kg, po qd after 10 days relative to control. The conditions noted are these: C6, 240 h, read-out: TGI. It counts as functional. The essentials: as §4
The subject of another series is Rattus norvegicus. Description: Metabolic stability in Sprague-Dawley rat assessed as hepatic extraction at 4.2 mg/kg, po. The settings on record: in vivo. Further details: dose 4.2 mg/kg, route oral. In kind it is ADME, organism-based. The essentials:
as §3

The next series has as its system Salmonella typhimurium. Nature of the series: Mutagenic activity in Salmonella typhimurium by Ames assay. It counts as toxicity, organism-based. The conditions noted are these: salmonella enterica subsp. enterica serovar typhimurium.
Series [24] in a line: Cmax in Sprague-Dawley rat at 4.2 mg/kg, po. The conditions noted are these: in vivo. Further details: dose 4.2 mg/kg, route oral. It counts as ADME, organism-based. The essentials: as §3
The nature of series [25]: Half life in Sprague-Dawley rat at 0.164 mg/kg, iv. It counts as ADME, organism-based. More on the design: dose 0.164 mg/kg, route intravenous. The conditions noted are these: in vivo. The essentials: as §2
The nature of series [26]: Solubility of the compound. In kind it is physicochemical.
Series [27] can be described thus: Mutagenic activity in micronucleus (unknown origin). It counts as ADME.
The species named for a further series is Homo sapiens. Description: Inhibition of IKr (unknown origin).
The nature of series [28]: Inhibition of cytochrome P450 (unknown origin). It counts as ADME, Homo sapiens.
Series [29] concerns the target Voltage-gated inwardly rectifying potassium channel KCNH2 (Homo sapiens, UniProt Q12809). Nature of the series: Inhibition of human ERG.
Series [30] can be described thus: Metabolic stability in human liver microsomes assessed as hepatic extraction ratio. In kind it is ADME, Microsome. The conditions noted are these: read-out: ERH.

Vascular endothelial growth factor receptor 2, sequence (P35968 whole entry): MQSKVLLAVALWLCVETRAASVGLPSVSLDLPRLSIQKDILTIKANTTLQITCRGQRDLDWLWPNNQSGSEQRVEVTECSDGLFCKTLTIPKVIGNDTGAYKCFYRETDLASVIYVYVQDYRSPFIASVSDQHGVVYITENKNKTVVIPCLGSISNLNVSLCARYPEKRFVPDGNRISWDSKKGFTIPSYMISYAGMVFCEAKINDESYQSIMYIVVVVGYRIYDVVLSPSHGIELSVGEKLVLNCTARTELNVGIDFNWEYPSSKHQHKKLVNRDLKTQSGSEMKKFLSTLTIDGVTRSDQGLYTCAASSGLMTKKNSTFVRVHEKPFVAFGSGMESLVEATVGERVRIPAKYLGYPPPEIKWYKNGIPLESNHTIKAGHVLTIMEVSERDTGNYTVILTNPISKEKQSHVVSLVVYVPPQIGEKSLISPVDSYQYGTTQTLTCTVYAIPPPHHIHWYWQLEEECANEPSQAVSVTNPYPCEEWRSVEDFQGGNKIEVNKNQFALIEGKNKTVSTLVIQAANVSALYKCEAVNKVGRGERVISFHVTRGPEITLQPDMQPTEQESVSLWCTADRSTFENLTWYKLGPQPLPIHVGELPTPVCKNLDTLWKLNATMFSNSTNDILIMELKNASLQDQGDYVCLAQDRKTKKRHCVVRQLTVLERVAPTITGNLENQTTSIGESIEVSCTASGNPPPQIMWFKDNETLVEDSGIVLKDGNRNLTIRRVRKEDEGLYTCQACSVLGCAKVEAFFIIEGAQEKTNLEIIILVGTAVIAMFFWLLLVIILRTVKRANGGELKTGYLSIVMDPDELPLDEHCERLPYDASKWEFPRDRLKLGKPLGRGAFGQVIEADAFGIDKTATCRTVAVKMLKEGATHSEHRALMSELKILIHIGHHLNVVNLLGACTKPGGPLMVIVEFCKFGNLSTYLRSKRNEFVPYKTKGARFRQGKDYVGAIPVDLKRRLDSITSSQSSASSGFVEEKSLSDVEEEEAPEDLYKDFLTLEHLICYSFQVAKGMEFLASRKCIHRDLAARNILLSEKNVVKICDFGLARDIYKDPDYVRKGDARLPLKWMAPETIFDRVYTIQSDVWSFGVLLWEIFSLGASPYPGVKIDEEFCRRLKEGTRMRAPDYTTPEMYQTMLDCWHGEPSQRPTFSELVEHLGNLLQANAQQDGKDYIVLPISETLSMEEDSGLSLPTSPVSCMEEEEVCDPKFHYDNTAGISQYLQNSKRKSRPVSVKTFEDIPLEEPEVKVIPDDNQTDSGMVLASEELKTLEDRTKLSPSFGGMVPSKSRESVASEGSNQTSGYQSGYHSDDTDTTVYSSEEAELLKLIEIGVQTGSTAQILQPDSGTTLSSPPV
T1 sequence (Q02763 whole entry, the tested form may be a part): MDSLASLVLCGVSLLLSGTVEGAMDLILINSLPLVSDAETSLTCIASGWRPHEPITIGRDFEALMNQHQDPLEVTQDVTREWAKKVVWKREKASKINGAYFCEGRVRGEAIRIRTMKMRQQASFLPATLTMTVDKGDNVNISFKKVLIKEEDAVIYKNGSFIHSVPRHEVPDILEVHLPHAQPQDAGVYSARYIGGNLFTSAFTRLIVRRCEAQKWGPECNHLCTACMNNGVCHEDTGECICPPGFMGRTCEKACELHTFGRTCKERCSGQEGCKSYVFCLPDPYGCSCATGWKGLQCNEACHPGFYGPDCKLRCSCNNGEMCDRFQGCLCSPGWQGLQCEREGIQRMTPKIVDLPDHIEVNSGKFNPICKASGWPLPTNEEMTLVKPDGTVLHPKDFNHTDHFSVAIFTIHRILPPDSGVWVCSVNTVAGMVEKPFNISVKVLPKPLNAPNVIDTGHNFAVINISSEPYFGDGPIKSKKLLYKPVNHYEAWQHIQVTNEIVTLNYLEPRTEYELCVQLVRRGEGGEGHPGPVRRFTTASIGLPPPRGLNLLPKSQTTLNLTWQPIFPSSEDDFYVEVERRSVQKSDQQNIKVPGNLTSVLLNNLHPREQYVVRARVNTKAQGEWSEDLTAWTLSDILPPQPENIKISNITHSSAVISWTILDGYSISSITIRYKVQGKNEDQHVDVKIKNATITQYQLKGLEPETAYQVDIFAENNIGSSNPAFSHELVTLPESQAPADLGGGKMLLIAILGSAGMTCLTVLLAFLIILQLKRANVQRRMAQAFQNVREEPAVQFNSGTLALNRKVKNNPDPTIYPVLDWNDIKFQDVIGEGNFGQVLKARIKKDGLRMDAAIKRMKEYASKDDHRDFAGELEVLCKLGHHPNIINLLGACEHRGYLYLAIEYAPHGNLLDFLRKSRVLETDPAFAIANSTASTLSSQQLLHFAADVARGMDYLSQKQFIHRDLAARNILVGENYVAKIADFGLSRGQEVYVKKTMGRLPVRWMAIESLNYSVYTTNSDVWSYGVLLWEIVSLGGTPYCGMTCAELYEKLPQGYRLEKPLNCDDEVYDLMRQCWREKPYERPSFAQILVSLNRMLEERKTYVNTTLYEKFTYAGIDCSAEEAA
Platelet-derived growth factor receptor beta, sequence (P09619 whole entry): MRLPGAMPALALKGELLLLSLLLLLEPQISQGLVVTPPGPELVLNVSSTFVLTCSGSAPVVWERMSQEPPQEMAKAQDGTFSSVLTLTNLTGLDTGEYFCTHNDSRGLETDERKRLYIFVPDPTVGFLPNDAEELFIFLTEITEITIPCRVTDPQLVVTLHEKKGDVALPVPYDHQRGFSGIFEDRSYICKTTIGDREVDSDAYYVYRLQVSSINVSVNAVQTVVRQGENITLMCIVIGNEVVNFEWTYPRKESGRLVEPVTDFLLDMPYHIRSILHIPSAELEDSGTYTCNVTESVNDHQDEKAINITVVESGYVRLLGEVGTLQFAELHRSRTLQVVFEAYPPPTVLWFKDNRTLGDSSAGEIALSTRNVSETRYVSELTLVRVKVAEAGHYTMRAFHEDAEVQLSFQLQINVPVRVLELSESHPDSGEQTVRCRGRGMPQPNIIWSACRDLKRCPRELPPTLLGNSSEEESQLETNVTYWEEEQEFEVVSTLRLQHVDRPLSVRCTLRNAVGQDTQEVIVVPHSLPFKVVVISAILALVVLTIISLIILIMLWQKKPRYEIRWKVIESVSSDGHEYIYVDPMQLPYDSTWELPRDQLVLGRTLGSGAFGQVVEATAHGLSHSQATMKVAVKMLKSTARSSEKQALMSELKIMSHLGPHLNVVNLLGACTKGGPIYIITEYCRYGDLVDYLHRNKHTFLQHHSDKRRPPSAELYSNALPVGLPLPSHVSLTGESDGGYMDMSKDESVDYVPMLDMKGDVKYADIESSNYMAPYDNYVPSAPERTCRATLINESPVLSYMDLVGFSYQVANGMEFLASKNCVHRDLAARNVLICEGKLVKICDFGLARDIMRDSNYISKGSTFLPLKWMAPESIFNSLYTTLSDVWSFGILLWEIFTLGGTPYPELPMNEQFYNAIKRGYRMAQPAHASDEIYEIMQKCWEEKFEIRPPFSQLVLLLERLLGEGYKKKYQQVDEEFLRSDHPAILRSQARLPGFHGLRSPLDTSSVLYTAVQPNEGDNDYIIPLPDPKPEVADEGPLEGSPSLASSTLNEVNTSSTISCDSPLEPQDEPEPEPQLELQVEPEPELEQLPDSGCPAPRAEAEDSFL
Epidermal growth factor receptor (Homo sapiens, UniProt P00533), sequence (P00533 whole entry): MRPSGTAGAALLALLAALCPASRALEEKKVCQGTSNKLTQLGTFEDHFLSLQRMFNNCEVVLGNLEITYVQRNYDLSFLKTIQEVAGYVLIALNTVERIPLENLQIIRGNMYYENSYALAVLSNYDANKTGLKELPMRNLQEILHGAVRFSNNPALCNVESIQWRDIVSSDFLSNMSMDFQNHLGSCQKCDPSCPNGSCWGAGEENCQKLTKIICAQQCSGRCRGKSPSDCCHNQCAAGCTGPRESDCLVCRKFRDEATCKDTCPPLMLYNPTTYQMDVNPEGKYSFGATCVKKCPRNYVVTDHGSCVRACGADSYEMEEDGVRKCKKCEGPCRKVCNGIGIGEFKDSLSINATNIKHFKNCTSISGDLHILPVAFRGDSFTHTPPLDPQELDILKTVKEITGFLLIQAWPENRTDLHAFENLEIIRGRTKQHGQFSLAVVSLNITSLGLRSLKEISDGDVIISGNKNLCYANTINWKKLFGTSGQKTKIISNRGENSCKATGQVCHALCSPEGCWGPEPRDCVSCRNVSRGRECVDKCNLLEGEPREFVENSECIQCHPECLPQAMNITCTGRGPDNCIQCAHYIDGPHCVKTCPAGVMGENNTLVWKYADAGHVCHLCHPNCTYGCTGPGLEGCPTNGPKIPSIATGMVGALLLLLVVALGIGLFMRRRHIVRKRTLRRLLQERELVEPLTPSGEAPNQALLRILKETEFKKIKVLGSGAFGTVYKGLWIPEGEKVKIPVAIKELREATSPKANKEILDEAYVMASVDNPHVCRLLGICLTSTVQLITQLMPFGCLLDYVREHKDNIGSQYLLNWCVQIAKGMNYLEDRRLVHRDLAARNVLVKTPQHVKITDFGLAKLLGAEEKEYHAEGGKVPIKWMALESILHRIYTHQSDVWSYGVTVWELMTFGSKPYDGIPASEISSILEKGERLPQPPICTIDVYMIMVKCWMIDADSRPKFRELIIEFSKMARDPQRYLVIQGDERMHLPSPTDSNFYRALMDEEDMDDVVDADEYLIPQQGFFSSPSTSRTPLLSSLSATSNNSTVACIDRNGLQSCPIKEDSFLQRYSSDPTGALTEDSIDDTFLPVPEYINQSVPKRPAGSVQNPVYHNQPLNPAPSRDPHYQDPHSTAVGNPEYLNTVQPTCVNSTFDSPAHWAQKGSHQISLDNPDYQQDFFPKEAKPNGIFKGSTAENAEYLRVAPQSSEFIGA

For `Cc1ccc(F)c(NC(=O)Nc2cccc(C(=O)c3cn(C4CCCC4)c4ncnc(N)c34)c2)c1`, the results for the IC50 (at Angiopoietin-1 receptor [1]; in [3]) were 12 nM and 0.89 nM, respectively. Further, the hepatic extraction ratio in series [2] turned out to be 0.8. The efflux ratio in series [4] was found to be 9.2.

For `COc1ccc(C)cc1NC(=O)Nc1cccc(C(=O)c2cn(C3CCCC3)c3ncnc(N)c23)c1`, the IC50 on Angiopoietin-1 receptor [1] came to 8.8 nM; in series [3] it was 0.69 nM. Besides, the hepatic extraction ratio in series [2] turned out to be 0.69. In series [4], the efflux ratio is 9.4.

For the compound `Nc1ncnc2c1c(C(=O)c1cccc(NC(=O)Nc3c(F)cccc3F)c1)cn2C1CCCC1`, the half-inhibitory concentration (IC50) was above 5000 nM in series [5], 3100 nM in [6], 361 nM at Angiopoietin-1 receptor [1] and 67 nM in series [3]. For the same compound, the hepatic extraction ratio in series [2] turned out to be 0.83. The Papp A→B in series [7] was 7.7 ×10⁻⁶ cm/s. For the same compound, the efflux ratio in series [4] was 3.5.

Consider `Nc1ncnc2c1c(C(=O)c1ccc(NC(=O)Nc3c(F)cccc3F)cc1)cn2C1CCCC1`, for which the half-maximal inhibitory concentration (IC50) on Angiopoietin-1 receptor [1] turned out to be 345 nM; in series [3] it was 254 nM.

`Nc1ncnc2c1c(C(=O)c1ccc(NS(=O)(=O)c3c(F)cccc3F)cc1)cn2C1CCCC1`: the 50% inhibitory concentration (IC50) on Angiopoietin-1 receptor [1] is 745 nM; in [3], 769 nM.

Take `Nc1ncnc2c1c(C(=O)c1cccc(NC(=O)Nc3ccc(Cl)cc3Cl)c1)cn2C1CCCC1`: the IC50 in series [3] was determined as 1.2 nM. The efflux ratio in series [4] was 1.9.

`Nc1ncnc2c1c(-c1nc3ccc(NS(=O)(=O)c4c(F)cccc4F)cc3[nH]1)cn2C1CCCC1`: the IC50 on Angiopoietin-1 receptor [1] stood at 568 nM; in series [3], 518 nM. The hepatic extraction ratio in [2] came to 0.69.

Take `COc1cc(-c2cn([C@H]3CC[C@H](N4CCN(C)CC4)CC3)c3ncnc(N)c23)ccc1NS(=O)(=O)c1ccccc1`: the half-inhibitory concentration (IC50) in [6] was above 3000 nM; in series [8] it was above 3000 nM; in series [9], above 3000 nM; at Angiopoietin-1 receptor [10], 137 nM.

On to `CC(C)n1cc(C(=O)c2cccc(NC(=O)Nc3ccc(Cl)cc3)c2)c2c(N)ncnc21`, for which the Vd in series [11] came out at 0.9 L/kg. The compound further came in with a bioavailability in [12] of 100%. For the same compound, the half-inhibitory concentration (IC50) is 1400 nM in series [5]; above 10000 nM in series [13]; above 10000 nM in series [6]; above 10000 nM in series [21]; above 3000 nM in series [28]. The Tmax in series [14] worked out at 45 min. Further, the Activity result in the series on Mus musculus [15] was “Non-toxic”; with Salmonella typhimurium, “Non-toxic”; in series [27], “Toxic”. Moreover, the inhibition in vivo at 10 mg/kg in the series with C6 [16] came out at 70%; with C6 [22], 40%. Besides, the TGI result in the series with C6 [17] was “Active”. Besides, the inhibition result in the series with Mus musculus [18] is “Active”. Besides, the Papp B→A in [19] came to 9.5 ×10⁻⁶ cm/s. The clearance in [20] amounted to 38 mL/min/kg. Besides, the hepatic extraction ratio was determined as 0.52 in [2] and 0.46 in series [30]. In the series on C6 [23], the inhibition in vivo at 33 mg/kg turned out to be 60%. In addition, in the series with Rattus norvegicus, the Stability is 27 mL/min/kg. In series [24], the highest concentration (Cmax) was 1720 ng/mL. In addition, in series [25], the half-life was 24 min. This compound displayed a solubility in [26] of 35 µg/mL (≈ 78 µM). In addition, in the series listed under Homo sapiens, the IC20 is 1000 nM. Moreover, in series [29], the “inhibition (INH)” value was “Active”. The efflux ratio in [4] was determined as 1.5.

With `Nc1ncnc2c1c(-c1nc3ccc(NC(=O)Nc4c(F)cccc4F)cc3[nH]1)cn2C1CCCC1`, the values for the IC50 (at Angiopoietin-1 receptor [1]; in [3]) were 241 nM and 112 nM, respectively. In [2], the hepatic extraction ratio came to 0.9. Moreover, in [4], the efflux ratio is 3.2.

`Nc1ncnc2c1c(C(=O)c1cccc(NS(=O)(=O)c3c(F)cccc3F)c1)cn2C1CCCC1`: the concentration for half-maximal inhibition (IC50) at Angiopoietin-1 receptor [1] was 423 nM; in series [3], 253 nM. Moreover, in [4], the efflux ratio turned out to be 4.7.

Turning to `Nc1ncnc2c1c(C(=O)c1cccc(NC(=O)Nc3ccc(Cl)cc3)c1)cn2C1CCCC1`, the IC50 on Angiopoietin-1 receptor [1] stood at 45 nM; in series [3] it was 4.6 nM. For the same compound, in series [2], the hepatic extraction ratio was found to be 0.7. The efflux ratio in [4] was 17.

Consider `Nc1ncnc2c1c(Cc1cccc(NS(=O)(=O)c3c(F)cccc3F)c1)cn2C1CCCC1`, for which the IC50 on Angiopoietin-1 receptor [1] is above 10000 nM.
